The values that follow come from ChEMBL document CHEMBL3407477, “Synthesis and biological evaluation of compact, conformationally constrained bifunctional opioid agonist - neurokinin-1 antagonist peptidomimetics” (Eur J Med Chem, 2015).

Series [1] concerns the target T1, Substance-P receptor (Homo sapiens, UniProt P25103). As to the kind of experiment: Displacement of [3H]SP from human NK1 receptor expressed in CHO cells after 20 mins by liquid scintillation counting analysis. The class given is cell-based. In outline: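 Membranes from hNK1/CHO cells (20 µg) were incubated with 0.4 nM [3H]SP and six test concentrations in duplicate. Buffer was 50 mM Tris pH 7.4 with 5 mM MgCl2, bacitracin, bestatin, captopril and PMSF, for 20 min at 25 °C. Nonspecific binding was defined with 10 µM SP. Samples were filtered on PEI-soaked GF/B, counted by scintillation, three independent experiments. Ki by Cheng-Prusoff from nonlinear-regression IC50.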

The target of series [2] is Mu-type opioid receptor (Cavia porcellus) (UniProt P97266). As to the kind of experiment: Partial agonist activity at MOR in guinea pig ileum. The series is classed as tissue-based. In outline:
(§1)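 Isolated guinea pig ileum (MOR) and mouse vas deferens (DOR) bioassays. A [Leu5]enkephalin standard dose-response curve was run on each tissue preparation, and test IC50 values were normalized to it. Values are means of 3-4 experiments.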

Series [3] deals with Delta-type opioid receptor (Mus musculus, UniProt P32300). Put plainly: Activation of DOR in mouse vas deferens. A digest of the protocol: as §1
Sequence of Delta-type opioid receptor (Mus musculus, UniProt P32300) (P32300 whole entry): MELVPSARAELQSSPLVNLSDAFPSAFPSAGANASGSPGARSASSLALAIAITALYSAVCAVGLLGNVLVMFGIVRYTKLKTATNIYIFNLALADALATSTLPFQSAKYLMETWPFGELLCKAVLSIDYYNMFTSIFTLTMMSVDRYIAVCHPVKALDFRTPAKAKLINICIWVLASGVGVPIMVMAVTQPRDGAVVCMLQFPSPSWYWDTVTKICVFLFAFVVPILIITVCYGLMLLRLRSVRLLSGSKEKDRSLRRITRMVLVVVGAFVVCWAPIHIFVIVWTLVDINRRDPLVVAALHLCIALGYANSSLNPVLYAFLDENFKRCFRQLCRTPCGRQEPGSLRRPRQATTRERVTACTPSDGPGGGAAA
Series [4] concerns the target Mu-type opioid receptor (Cavia porcellus) (UniProt P97266). Put plainly: Antagonist activity at MOR in guinea pig ileum. The series is classed as tissue-based.
For series [5], the species on record is Rattus norvegicus. As to the kind of experiment: Antiallodynic effect in Wistar rat chronic constriction injury model at 0.1 to 1 nmol, it measured 7 days post CCI challenge by Von Frey test. The class given is functional, organism-based. In outline: (§2)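 Male Wistar rats (300-350 g) with i.t. catheters (L4-L6) had CCI made by four loose silk ligatures on the right sciatic nerve. On day 7 they received a single i.t. dose in water for injection. Mechanical allodynia was measured 30 min later with an automatic von Frey device (0.5-26 g) on the midplantar hind paw. Data are %MPE, 6-12 rats/group, ANOVA with Bonferroni.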

The species entered for series [6] is Rattus norvegicus. As to the kind of experiment: Reduction of hyperalgesia in Wistar rat chronic constriction injury model at 1 nmol, it measured 7 days post CCI challenge by cold plate test. The series is classed as functional, organism-based. A digest of the protocol:
(§3)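 In catheterized male Wistar rats with sciatic CCI, a single i.t. dose in water for injection was given on day 7. Thermal hyperalgesia was measured 30 min later as latency to hind-paw shake on a 5 °C cold plate. Data are %MPE, 6-12 rats/group, ANOVA with Bonferroni.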

Series [7] deals with Rattus norvegicus. As to the kind of experiment: Antinociceptive activity in Wistar rat up to 1.21 umol/kg, iv after 30 mins by tail flick test. The series is classed as functional, organism-based.
Series [8] deals with Rattus norvegicus. As to the kind of experiment: Toxicity in Wistar rat assessed as death at 9.5 nmol, iv. The class given is organism-based. Particulars: in vivo.
The species named for series [9] is Rattus norvegicus. Put plainly: Antinociceptive activity in Wistar rat at 1 to 50 nmol, it after 30 mins by tail flick test. The series is classed as functional, organism-based. In outline:
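Male Wistar rats (250-300 g), naive, with chronic i.t. catheters inserted through the atlanto-occipital membrane to L4-L6 under pentobarbital anaesthesia. Tested on day 7 after implantation. Drug in water for injection was given as a single 5 µl i.t. injection, then 10 µl flush. Tail-flick (light-bulb heat at two-thirds tail length, 9 s cut-off) was read 30 min post-dose. Values are %MPE vs baseline; 7-12 rats/group; ANOVA/Bonferroni.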
On the technique in general: In hot-plate and tail-flick tests a longer latency is read as antinociception.

Series [10] concerns Rattus norvegicus. As to the kind of experiment: Toxicity in Wistar rat assessed as seizures at 9.5 nmol, iv. The series is classed as organism-based. Particulars: in vivo.
The species entered for series [11] is Rattus norvegicus. Put plainly: Selectivity ratio of Ki for rat brain DOR to Ki for rat brain MOR.
For series [12], the target named is Mu-type opioid receptor (Rattus norvegicus, UniProt P33535). As to the kind of experiment: Displacement of [3H]DAMGO from rat brain MOR after 2 hrs. In outline:
(§4)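 Rat brain membranes were incubated 2 h at 0 °C with 0.72 nM [3H]DAMGO (MOR) or 0.78 nM [3H]DSLET (DOR). IC50 came from log-dose displacement curves.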
In general terms: In a radioligand displacement assay an active substance lowers the binding of a labelled ligand.

The target of series [13] is T1, Substance-P receptor. As to the kind of experiment: Antagonist activity at human NK1 receptor expressed in CHO cells by luminescence assay in presence of SP peptide. The series is classed as cell-based. Particulars: read-out: pA2 (converted).
The target in series [14] is Mu-type opioid receptor (Cavia porcellus, UniProt P97266). As to the kind of experiment: Activation of MOR in guinea pig ileum. The series is classed as tissue-based. A digest of the protocol: as §1
Sequence of Mu-type opioid receptor (Cavia porcellus, UniProt P97266) (P97266 whole entry): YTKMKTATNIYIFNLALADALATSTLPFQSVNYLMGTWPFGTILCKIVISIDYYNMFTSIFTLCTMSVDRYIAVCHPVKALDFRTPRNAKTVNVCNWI
For series [15], the target named is Delta-type opioid receptor (Rattus norvegicus, UniProt P33533). Put plainly: Displacement of [3H]DSLET from rat brain DOR after 2 hrs. In outline:
as §4

Series [16] relates to Rattus norvegicus. Put plainly: Antiallodynic effect in it dosed Wistar rat measured 7 days post CCI challenge by Von Frey test. The class given is functional. In outline: as §2
Series [17] concerns Rattus norvegicus. Put plainly: Reduction of hyperalgesia in it dosed Wistar rat measured 7 days post CCI challenge by cold plate test. The series is classed as functional. In outline: as §3
For series [18], the system named is Rattus norvegicus. As to the kind of experiment: Antiallodynic effect in Wistar rat chronic constriction injury model assessed as cross tolerance developement pretreated with H-Dmt-D-Arg-Aba-beta-Ala-NMe-Bn at 1 nmol, it qd for 6 days administered from 7 days post CCI challenge to day 13 measured 30 mins post morphine challenge by Von Frey test. The class given is functional, organism-based. A digest of the protocol:
(§5)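 CCI Wistar rats were made tolerant by 6 days of once-daily i.t. dosing (morphine 3.5 nmol or hybrid 1 nmol). On day 13 they received a single i.t. challenge (morphine 3.5 nmol or hybrid 1 nmol) against repeated-vehicle controls. Von Frey and cold plate tests were run 30 min later. Data are %MPE, 6-8 rats/group, ANOVA with Bonferroni.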

Series [19] deals with Rattus norvegicus. As to the kind of experiment: Antinociceptive activity in it dosed Wistar rat after 30 mins by tail flick test. The class given is functional. A digest of the protocol: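 Naive male Wistar rats (250-300 g) with i.t. catheters received a single i.t. injection in water for injection (5 µl plus 10 µl flush), 7 days after catheter implantation. Tail-flick latency to a light-bulb heat stimulus at two-thirds of tail length was read 30 min post-dose (timepoints up to 180 min), with a 9 s cut-off. Data are %MPE = (TL-BL)/(cut-off-BL)×100, 7-12 rats/group, ANOVA with Bonferroni.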

The subject of series [20] is Rattus norvegicus. Put plainly: Antiallodynic effect in Wistar rat chronic constriction injury model assessed as cross tolerance developement pretreated with H-Dmt-D-Arg-Aba-beta-Ala-NMe-Bn at 1 nmol, it qd for 6 days administered from 7 days post CCI challenge to day 13 measured 30 mins post morphine challenge by cold plate test. The series is classed as functional, organism-based. A digest of the protocol: as §5

The species entered for series [21] is Rattus norvegicus. As to the kind of experiment: Antiallodynic effect in Wistar rat chronic constriction injury model at 0.35 to 35 nmol, it measured 7 days post CCI challenge by Von Frey test. The series is classed as functional, organism-based. A digest of the protocol:
as §2

Series [22] concerns Rattus norvegicus. Put plainly: Antiallodynic effect in Wistar rat chronic constriction injury model assessed as tolerance to neuropathic pain at 3.5 nmol, it qd for 6 days administered from 7 days post CCI challenge to day 13 by cold plate test. The series is classed as functional, organism-based. In outline: (§6)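 CCI Wistar rats received once-daily i.t. injections (morphine 3.5 nmol, hybrids 1 nmol, in water for injection) from day 7 to day 13 after CCI. Von Frey and 5 °C cold plate tests were run 30 min after each dose. Data are %MPE and AUC, 12-16 rats/group, ANOVA with Bonferroni.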

The test system of series [23] is Rattus norvegicus. As to the kind of experiment: Antiallodynic effect in Wistar rat chronic constriction injury model assessed as cross tolerance developement pretreated with H-Dmt-D-Arg-Aba-Gly-NMe-3',5'-(CF3)2-Bn at 1 nmol, it qd for 6 days administered from 7 days post CCI challenge to day 13 measured 30 mins post morphine challenge by cold plate test. The class given is functional, organism-based. A digest of the protocol: as §5

The subject of series [24] is Rattus norvegicus. Put plainly: Antiallodynic effect in Wistar rat chronic constriction injury model assessed as cross tolerance developement pretreated with H-Dmt-D-Arg-Aba-Gly-NMe-3',5'-(CF3)2-Bn at 1 nmol, it qd for 6 days administered from 7 days post CCI challenge to day 13 measured 30 mins post morphine challenge by Von frey test. The class given is functional, organism-based. A digest of the protocol:
as §5

Series [25] deals with Rattus norvegicus. Put plainly: Antiallodynic effect in Wistar rat chronic constriction injury model assessed as tolerance to neuropathic pain at 3.5 nmol, it qd for 6 days administered from 7 days post CCI challenge to day 13 by Von Frey test. The series is classed as functional, organism-based. In outline: as §6
For series [26], the species on record is Rattus norvegicus. As to the kind of experiment: Toxicity in Wistar rat chronic constriction injury model at 1 nmol, it measured 7 days post CCI challenge. The class given is organism-based. Particulars: in vivo, icv_or_intrathecal, 168 h.

The source made the active and inactive calls.

T1 sequence (P25103 whole entry): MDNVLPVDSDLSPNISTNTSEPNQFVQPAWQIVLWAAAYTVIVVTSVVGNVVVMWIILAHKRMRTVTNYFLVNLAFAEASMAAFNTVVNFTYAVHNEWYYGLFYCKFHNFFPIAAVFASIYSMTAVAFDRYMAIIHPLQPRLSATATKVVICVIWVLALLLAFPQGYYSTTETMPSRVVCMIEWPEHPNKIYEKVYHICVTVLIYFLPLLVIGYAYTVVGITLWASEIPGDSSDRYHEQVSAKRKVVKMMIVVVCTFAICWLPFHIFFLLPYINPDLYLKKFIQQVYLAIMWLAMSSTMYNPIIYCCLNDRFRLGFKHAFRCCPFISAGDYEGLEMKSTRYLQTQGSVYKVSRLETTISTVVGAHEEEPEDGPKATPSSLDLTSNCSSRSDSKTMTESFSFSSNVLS
Sequence of Mu-type opioid receptor (Cavia porcellus) (P97266 whole entry): as the sequence (P97266 whole entry) above
Sequence of Mu-type opioid receptor (Rattus norvegicus, UniProt P33535) (P33535 whole entry): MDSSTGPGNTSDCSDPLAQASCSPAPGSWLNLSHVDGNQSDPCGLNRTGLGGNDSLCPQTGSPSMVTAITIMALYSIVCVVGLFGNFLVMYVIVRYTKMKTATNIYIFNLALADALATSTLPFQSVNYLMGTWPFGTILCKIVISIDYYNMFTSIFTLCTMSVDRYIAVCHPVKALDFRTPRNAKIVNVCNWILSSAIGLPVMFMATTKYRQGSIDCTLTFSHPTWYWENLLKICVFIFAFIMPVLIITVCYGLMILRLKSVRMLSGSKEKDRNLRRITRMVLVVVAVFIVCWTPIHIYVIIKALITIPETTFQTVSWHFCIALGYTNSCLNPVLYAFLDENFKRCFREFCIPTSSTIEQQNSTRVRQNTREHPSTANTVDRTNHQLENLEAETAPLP
Sequence of Delta-type opioid receptor (Rattus norvegicus, UniProt P33533) (P33533 whole entry): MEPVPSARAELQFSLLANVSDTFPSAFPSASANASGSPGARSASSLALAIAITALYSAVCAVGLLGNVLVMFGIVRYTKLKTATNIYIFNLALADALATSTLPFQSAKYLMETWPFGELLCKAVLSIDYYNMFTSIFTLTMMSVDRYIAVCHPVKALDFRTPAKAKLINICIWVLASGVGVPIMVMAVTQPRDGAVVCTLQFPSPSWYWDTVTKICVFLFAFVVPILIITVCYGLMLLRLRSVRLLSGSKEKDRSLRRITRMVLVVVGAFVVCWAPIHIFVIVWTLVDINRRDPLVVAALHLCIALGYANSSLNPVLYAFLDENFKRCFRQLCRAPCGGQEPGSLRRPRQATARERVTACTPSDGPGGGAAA

The term Ki denotes a measure of affinity in units of concentration, obtained from inhibition or displacement. A low value points to tighter binding. In turn, `Cc1cc(O)cc(C)c1C[C@H](N)C(=O)N[C@H](CCCNC(=N)N)C(=O)N[C@H]1Cc2ccccc2CN(CCC(=O)N(Cc2cc(C(F)(F)F)cc(C(F)(F)F)c2)CC(C)C)C1=O` had a Ki in series [1] of 743 nM.
For orientation: IC50 means the concentration that inhibits the measured activity by half. Read a low IC50 as greater potency in that assay. For the compound `Cc1cc(O)cc(C)c1C[C@H](N)C(=O)N[C@H](CCCNC(=N)N)C(=O)N[C@H]1Cc2ccccc2CN(CC(=O)N(Cc2cc(C(F)(F)F)cc(C(F)(F)F)c2)CC(C)C)C1=O`, in series [2], the Activity was 19.7 nM. Further, in [1], the Ki worked out at 35 nM. Moreover, the half-maximal inhibitory concentration (IC50) in [3] came to 14.5 nM. For the same compound, in series [4], the Ke is 12.7 nM.
In the case of `CC(=O)N[C@H]1Cc2ccccc2CN(CC(=O)N(C)Cc2cc(C(F)(F)F)cc(C(F)(F)F)c2)C1=O`, the outcome in [5], in series [6] and in [9] was Active. Further, in [7], the result was inactive. Also, the Activity entry in series [8] and in series [10] was “Toxic” throughout.
With `Cc1cc(O)cc(C)c1C[C@H](N)C(=O)N[C@H](CCCNC(=N)N)C(=O)N[C@H]1Cc2ccccc2CN(CCC(=O)N(C)Cc2cc(C(F)(F)F)cc(C(F)(F)F)c2)C1=O`, in series [11], the Ratio Ki was found to be 25.3. Besides, the Ki in series [1] amounted to 59.7 nM; in series [12], 0.08 nM; in series [15] it was 2.14 nM. The concentration for half-maximal inhibition (IC50) is 6.2 nM in series [3] and 11.3 nM in [14]. Also, in series [13], the Kb was 912 nM.
In the case of `Cc1cc(O)cc(C)c1C[C@H](N)C(=O)N[C@H](CCCNC(N)=O)C(=O)N[C@H]1Cc2ccccc2CN(CCC(=O)N(C)Cc2cc(C(F)(F)F)cc(C(F)(F)F)c2)C1=O`, the Ratio Ki in series [11] came to 1.5. For the same compound, the Ki in series [1] was determined as 34.7 nM; in [12], 0.37 nM; in [15], 0.55 nM. Moreover, the concentration for half-maximal inhibition (IC50) is 1.06 nM in series [3] and 2.03 nM in [14]. Besides, the Kb in [13] is 537 nM.
Consider `CN1CC[C@]23c4c5ccc(O)c4O[C@H]2[C@@H](O)C=C[C@H]3[C@H]1C5` [MORPHINE], for which the values for the ED50 in [16], in series [17] and in [19] were 6.25 nmol, 377 nmol and 0.49 nmol, respectively. Also, the outcome in series [6], in [21], in series [22] and in series [25] was Active. Moreover, the outcome in series [18], in [20], in series [23] and in series [24] was inactive.
As for `Cc1cc(O)cc(C)c1C[C@H](N)C(=O)N[C@H](CCCN=C(N)N)C(=O)N[C@H]1Cc2ccccc2CN(CC(N)=O)C1=O`, in series [26], the Activity entry is “Toxic”.
